What all share (format): functional
Test [1] concerns DLD-1. The test is described as follows: Cytotoxicity against human DLD1 cells after 3 days by methylene blue staining. To be noted: DLD-1, 72 h, read-out: ED50 (the source's name). In a few lines: (§1)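 Cells grown in RPMI-1640 at 37 °C, 5% CO2, seeded at 2880 cells/well for 3 h, then given sample (prepared at 1, 10, 40 and 100 µg/mL) for 3 days at 37 °C. Fixed in 10% formaldehyde/0.9% saline, stained with 1% methylene blue in 0.01 M borate, eluted with EtOH/0.1 M HCl, A650 read. ED50 is the concentration halving absorbance versus untreated cells.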

Test [2] in a line: Cytotoxicity against human medulloblastoma cells after 3 days by methylene blue staining. The settings on record: Medulloblastoma cell, 72 h, read-out: ED50 (the source's name). In a few lines: as §1
Test [3] has as its system KB. The test is described as follows: Cytotoxicity against human KB cells after 3 days by methylene blue staining. To be noted: 72 h, read-out: ED50 (the source's name). The essentials:
as §1

The results in this text go back to ChEMBL document CHEMBL1158834, “Cytotoxic clerodane diterpenoids from Casearia membranacea” (2005).

Converted amounts (≈) assume the structure as drawn.

`C=CC(=C)CC[C@]1(C)[C@H]2C[C@H](OC(=O)CCC)C=C3[C@H](OC(C)=O)O[C@H](OC(C)=O)[C@@]32[C@H](O)[C@H](OC(C)=O)[C@@H]1C` [CASEAMEMBRIN N]: the EC50 was 4.37 µg/mL (≈ 7.77 µM) in test [1], 3.27 µg/mL (≈ 5.81 µM) in test [2] and 8.94 µg/mL (≈ 15.9 µM) in test [3].

In the case of `CO[C@@]12[C@H](COC(N)=O)C3=C(C(=O)C(C)=C(N)C3=O)N1C[C@@H]1N[C@@H]12` [MITOMYCIN], the EC50 in test [1] came to 0.1 µg/mL (≈ 0.299 µM); in test [2], 0.1 µg/mL (≈ 0.299 µM); in test [3] it was 0.13 µg/mL (≈ 0.389 µM).

With `C=CC(=C)CC[C@]1(C)[C@H]2C[C@H](OC(=O)C(C)CC)C=C3[C@H](OC(C)=O)O[C@H](OC(C)=O)[C@@]32[C@H](OC(=O)CCC)C[C@@H]1C` (stereo partly drawn) [CASEAMEMBRIN M], the EC50 in test [1] was 14.2 µg/mL (≈ 24.1 µM); in test [2], 14.4 µg/mL (≈ 24.5 µM); in test [3], 18.4 µg/mL (≈ 31.3 µM).

In the case of `C=CC(=C)CC[C@]1(C)[C@H]2C[C@H](OC(=O)CC(C)C)C=C3[C@H](OC(C)=O)O[C@H](OC(C)=O)[C@@]32[C@H](O)[C@H](OC(C)=O)[C@@H]1C` [CASEAMEMBRIN O], the EC50 in test [1] turned out to be 2.54 µg/mL (≈ 4.4 µM); in test [2] it was 1.94 µg/mL (≈ 3.36 µM); in test [3], 6.94 µg/mL (≈ 12 µM).

Turning to `C=CC(=C)CC[C@]1(C)[C@H]2C[C@H](OC(=O)C(C)CC)C=C3[C@H](OC(=O)CCC)O[C@H](OC(C)=O)[C@@]32[C@H](O)[C@H](OC(C)=O)[C@@H]1C` (stereo partly drawn) [CASEAMEMBRIN D], the EC50 in test [1] turned out to be 1.81 µg/mL (≈ 2.99 µM); in test [2], 2.42 µg/mL (≈ 4 µM); in test [3], 5.57 µg/mL (≈ 9.21 µM).

Take `C=CC(=C)CC[C@]1(C)[C@H]2C[C@H](OC(=O)C(C)CC)C=C3[C@H](OC(C)=O)O[C@H](OC(C)=O)[C@@]32[C@H](O)C[C@@H]1C` (relative stereo): the EC50 in test [1] turned out to be 1.18 µg/mL (≈ 2.28 µM); in test [2], 1.93 µg/mL (≈ 3.72 µM); in test [3] it was 3.6 µg/mL (≈ 6.94 µM).
